Data taken from ChEMBL document CHEMBL5661985, “In silico design of novel probes for the atypical opioid receptor MRGPRX2” (Nat Chem Biol, 2017).
Activity calls are given as the source filed them. The calls are words filed in the database; no cut-off is given here.

How the values were obtained:
[1] = biological target: T1, Mitogen-activated protein kinase 10 (Homo sapiens, UniProt P53779); assay: Inhibition of JNK3 (unknown origin) by Kinome scan method
[2] = biological target: T2, Tyrosine-protein kinase BTK (Homo sapiens, UniProt Q06187); assay: Binding affinity to BTK (unknown origin) assessed dissociation constant by Kinome scan method
[3] = biological target: T3, Mas-related G-protein coupled receptor member X2 (Homo sapiens) (UniProt Q96LB1); assay: Agonist activity at N-terminal Flag-tagged human MRGPRX2 receptor expressed in tetracycline-induced FLP-IN/T-REX 293 cells assessed as increase in intracellular calcium release < 10 uM by FLIPR assay; format: functional, cell-based; settings: filed as agonist
T3 sequence (whole entry): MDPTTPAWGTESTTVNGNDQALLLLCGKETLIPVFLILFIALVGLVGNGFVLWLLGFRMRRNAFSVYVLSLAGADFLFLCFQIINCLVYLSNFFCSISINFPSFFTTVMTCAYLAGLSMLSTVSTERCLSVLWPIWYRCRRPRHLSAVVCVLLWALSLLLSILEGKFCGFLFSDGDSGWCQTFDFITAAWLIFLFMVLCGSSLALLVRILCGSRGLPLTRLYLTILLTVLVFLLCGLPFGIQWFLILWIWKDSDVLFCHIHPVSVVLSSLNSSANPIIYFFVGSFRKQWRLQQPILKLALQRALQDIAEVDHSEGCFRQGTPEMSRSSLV
Summary of the method: (§1)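 FLIPR calcium: FLP-IN/T-REX HEK-293-T stable line with N-terminal FLAG codon-optimized receptor, induced 24 h with 1 μg/mL tetracycline in 1% dialyzed FBS (uninduced cells as control); FLIPR calcium dye plus 2.5 mM probenecid 1 h 37°C; 10 s baseline, then drug in HBSS/20 mM HEPES/probenecid pH 7.4, 16-point curve 10 μM to 0.003 nM; fluorescence 120 s; fold over basal, n=3 triplicate.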

[4] = biological target: T4, Mas-related G-protein coupled receptor member X2 (Homo sapiens, UniProt Q96LB1); assay: Agonist activity at MRGPRX2 (unknown origin) expressed in HTLA cells assessed as induction of beta-arrestin 2 recruitment incubated for 18 to 24 hrs by PRESTO-Tango assay; format: functional, cell-based
T4 sequence (Q96LB1 whole entry): T3 sequence (whole entry)

[5] = biological target: T3, Mas-related G-protein coupled receptor member X2 (Homo sapiens); assay: Agonist activity at MRGPRX2 (unknown origin) expressed in HTLA cells assessed as induction of beta-arrestin 2 recruitment at 10 uM incubated for 18 to 24 hrs by PRESTO-Tango assay; format: functional, cell-based; settings: filed as agonist, time 18-24 hrs
Summary of the method: (§2)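 β-arrestin2 recruitment by PRESTO-Tango: HTLA cells transiently transfected (calcium phosphate) with codon-optimized MRGPRX2-Tango (WT or point mutant) or MRGPRB2-Tango, plated next day 20,000 cells/well on poly-L-lysine; drug in HBSS/20 mM HEPES/0.3% BSA pH 7.4 for 18–24 h; Bright-Glo luminescence (RLU); curves n=3 in triplicate, mutants n=4 in triplicate.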

[6] = biological target: T1, Mitogen-activated protein kinase 10; assay: Binding affinity to JNK3 (unknown origin) assessed dissociation constant by Kinome scan method
[7] = biological target: T5, Mitogen-activated protein kinase 8 (Homo sapiens, UniProt P45983); assay: Inhibition of JNK1 (unknown origin) by Kinome scan method
[8] = biological target: T2, Tyrosine-protein kinase BTK; assay: Inhibition of BTK (unknown origin) by Kinome scan method
[9] = biological target: T3, Mas-related G-protein coupled receptor member X2 (Homo sapiens); assay: Agonist activity at MRGPRX2 receptor in human LAD2 cells assessed as increase in intracellular calcium release by FLIPR assay; format: functional, cell-based; settings: filed as agonist
Summary of the method: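 LAD2 human mast cells seeded 50,000/well in Tyrode's buffer with calcium dye, 1 h before drug; 10 s baseline, drug added, fluorescence followed 120 s; expressed as fold calcium release over baseline; n=3 in triplicate.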

[10] = biological target: T3, Mas-related G-protein coupled receptor member X2 (Homo sapiens); assay: Agonist activity at MRGPRX2 (unknown origin) expressed in HTLA cells assessed as induction of beta-arrestin 2 recruitment <10 uM incubated for 18 to 24 hrs by PRESTO-Tango assay; format: functional, cell-based; settings: filed as agonist, time 18-24 hrs; summary of the method: as §2
[11] = biological target: T5, Mitogen-activated protein kinase 8; assay: Binding affinity to JNK1 (unknown origin) assessed dissociation constant by Kinome scan method
[12] = biological target: T6, Kappa-type opioid receptor (Homo sapiens, UniProt P41145); assay: Displacement of [3H]-Diprenorphine from KOR (unknown origin)
[13] = biological target: T3, Mas-related G-protein coupled receptor member X2 (Homo sapiens); assay: Agonist activity at MRGPRX2 receptor in human LAD2 cells assessed as increase in degranulation incubated for 30 mins by beta-hexosaminidase assay; format: functional, cell-based; settings: filed as agonist
Summary of the method: (§3)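 β-Hexosaminidase release: LAD2 cells in fresh medium 18 h, washed in Tyrode's buffer pH 7.4, 10,000 cells/well; drug (single concentration or 8-point curve) added in triplicate, 30 min 37°C; supernatant and Triton X-100 lysate each reacted with NAG in citrate pH 4.5 for 90 min 37°C, stopped with carbonate pH 10, A405; % release = released/total ×100, minus vehicle.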

[14] = biological target: T3, Mas-related G-protein coupled receptor member X2 (Homo sapiens); assay: Agonist activity at MRGPRX2 receptor in human LAD2 cells transfected with MRGPRX2 siRNA assessed as increase in degranulation incubated for 30 mins by beta-hexosaminidase assay; format: functional, cell-based
Summary of the method: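 LAD2 cells (1.2 million/well) transfected with 25 nM MRGPRX2 siRNA pool or non-targeting pool, 72 h; 200,000 cells taken for β-hexosaminidase assay with EC80 concentration of agonist, 30 min 37°C; knockdown checked by qRT-PCR on 1 million cells; fold change % degranulation versus DMSO; two-way ANOVA with Sidak test.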

[15] = biological target: T4, Mas-related G-protein coupled receptor member X2; assay: Agonist activity at N-terminal Flag-tagged human MRGPRX2 receptor expressed in tetracycline-induced FLP-IN/T-REX 293 cells assessed as increase in intracellular calcium release by FLIPR assay; format: functional, cell-based
[16] = biological target: T3, Mas-related G-protein coupled receptor member X2 (Homo sapiens); assay: Agonist activity at MRGPRX2 receptor in human LAD2 cells assessed as increase in degranulation at 10 uM incubated for 30 mins in presence of IgE by beta-hexosaminidase assay relative to control; format: functional, cell-based; settings: filed as agonist; summary of the method: as §3
[17] = biological target: T3, Mas-related G-protein coupled receptor member X2 (Homo sapiens); assay: Agonist activity at N-terminal Flag-tagged human MRGPRX2 receptor expressed in tetracycline-induced HEK-T cells assessed as increase in intracellular calcium release by FLIPR assay; format: functional, cell-based; settings: HEK-T cell, filed as agonist; summary of the method: as §1
[18] = biological target: T3, Mas-related G-protein coupled receptor member X2 (Homo sapiens); assay: Agonist activity at MRGPRX2 receptor in human LAD2 cells assessed as increase in degranulation at 10 uM incubated for 30 mins by beta-hexosaminidase assay relative to control; format: functional, cell-based; settings: filed as agonist; summary of the method: as §3
Mu-type opioid receptor = Mu-type opioid receptor (Homo sapiens, UniProt P35372); assay: Displacement of [3H]-DAMGO from MOR (unknown origin)
[19] = biological target: T3, Mas-related G-protein coupled receptor member X2 (Homo sapiens); assay: Agonist activity at MRGPRX2 receptor in human LAD2 cells assessed as increase in degranulation incubated for 30 mins in presence of naloxone by beta-hexosaminidase assay; format: functional, cell-based; summary of the method: as §3
[20] = biological target: Delta-type opioid receptor (Homo sapiens, UniProt P41143); assay: Displacement of [3H]-Naltrindole from DOR (unknown origin)
[21] = biological target: T3, Mas-related G-protein coupled receptor member X2 (Homo sapiens); assay: Agonist activity at N-terminal Flag-tagged human MRGPRX2 receptor expressed in HEK-T cells assessed as increase in intracellular calcium release by FLIPR assay; format: functional, cell-based; settings: HEK-T cell; summary of the method: as §1
HTLA [22] = assay: Agonist activity at MRGPRX2 D184E mutant (unknown origin) expressed in HTLA cells assessed as induction of beta-arrestin 2 recruitment incubated for 18 to 24 hrs by PRESTO-Tango assay; format: cell-based; settings: Homo sapiens, time 18-24 hrs; summary of the method: as §2
HTLA [23] = assay: Agonist activity at MRGPRX2 E164Q mutant (unknown origin) expressed in HTLA cells assessed as induction of beta-arrestin 2 recruitment incubated for 18 to 24 hrs by PRESTO-Tango assay; format: cell-based; settings: Homo sapiens, filed as agonist, time 18-24 hrs; summary of the method: as §2
HTLA [24] = assay: Agonist activity at MRGPRX2 D184N mutant (unknown origin) expressed in HTLA cells assessed as induction of beta-arrestin 2 recruitment incubated for 18 to 24 hrs by PRESTO-Tango assay; format: cell-based; settings: Homo sapiens, time 18-24 hrs; summary of the method: as §2
[25] = biological target: T6, Kappa-type opioid receptor; assay: Agonist activity at KOR (unknown origin) by Glo sensor assay; format: functional
[26] = Cytotoxicity against HTLA cells expressing MRGPRX2 (unknown origin) at 1 uM after 24 hrs; format: toxicity, cell-based; settings: human

T6 sequence (P41145 whole entry): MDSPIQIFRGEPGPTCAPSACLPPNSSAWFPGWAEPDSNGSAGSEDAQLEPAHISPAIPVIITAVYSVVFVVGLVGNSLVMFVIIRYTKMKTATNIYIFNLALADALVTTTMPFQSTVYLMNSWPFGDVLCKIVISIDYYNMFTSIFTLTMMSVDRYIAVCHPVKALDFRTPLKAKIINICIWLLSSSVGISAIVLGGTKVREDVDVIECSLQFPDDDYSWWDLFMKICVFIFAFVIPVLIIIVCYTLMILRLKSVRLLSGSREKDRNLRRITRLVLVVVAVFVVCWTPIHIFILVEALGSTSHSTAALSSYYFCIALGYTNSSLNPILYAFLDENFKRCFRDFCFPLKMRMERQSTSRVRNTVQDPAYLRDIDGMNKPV
T1 sequence (P53779 whole entry): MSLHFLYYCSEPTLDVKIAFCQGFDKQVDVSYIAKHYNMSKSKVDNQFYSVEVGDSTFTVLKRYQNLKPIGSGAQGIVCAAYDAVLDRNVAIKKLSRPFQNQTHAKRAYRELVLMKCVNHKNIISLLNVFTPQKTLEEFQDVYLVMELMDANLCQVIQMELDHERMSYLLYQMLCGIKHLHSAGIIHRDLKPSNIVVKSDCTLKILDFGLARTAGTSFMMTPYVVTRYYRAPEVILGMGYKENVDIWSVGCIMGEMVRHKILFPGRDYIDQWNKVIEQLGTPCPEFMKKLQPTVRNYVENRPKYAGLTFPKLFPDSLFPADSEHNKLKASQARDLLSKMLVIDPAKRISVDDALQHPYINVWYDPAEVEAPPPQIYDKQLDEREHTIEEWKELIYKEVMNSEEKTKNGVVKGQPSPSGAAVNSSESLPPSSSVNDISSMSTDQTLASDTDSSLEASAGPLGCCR
T2 sequence (Q06187 whole entry): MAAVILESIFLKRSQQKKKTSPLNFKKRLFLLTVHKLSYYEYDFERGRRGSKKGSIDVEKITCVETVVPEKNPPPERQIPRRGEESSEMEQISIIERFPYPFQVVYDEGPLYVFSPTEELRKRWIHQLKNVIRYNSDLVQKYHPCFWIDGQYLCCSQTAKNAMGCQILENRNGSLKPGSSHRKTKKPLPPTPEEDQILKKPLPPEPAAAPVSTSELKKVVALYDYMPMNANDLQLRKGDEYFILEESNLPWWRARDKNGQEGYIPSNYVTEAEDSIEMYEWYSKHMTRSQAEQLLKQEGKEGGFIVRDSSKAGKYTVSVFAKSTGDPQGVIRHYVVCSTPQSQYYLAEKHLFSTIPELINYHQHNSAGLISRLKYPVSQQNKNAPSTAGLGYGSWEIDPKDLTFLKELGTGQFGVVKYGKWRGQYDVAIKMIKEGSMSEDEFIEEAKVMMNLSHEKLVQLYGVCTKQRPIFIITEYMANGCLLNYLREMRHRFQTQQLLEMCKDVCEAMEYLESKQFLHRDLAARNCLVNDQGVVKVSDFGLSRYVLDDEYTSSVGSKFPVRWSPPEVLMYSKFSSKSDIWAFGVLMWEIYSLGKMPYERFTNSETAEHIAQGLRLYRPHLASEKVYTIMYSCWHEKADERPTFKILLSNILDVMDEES
Mu-type opioid receptor, sequence (P35372 whole entry): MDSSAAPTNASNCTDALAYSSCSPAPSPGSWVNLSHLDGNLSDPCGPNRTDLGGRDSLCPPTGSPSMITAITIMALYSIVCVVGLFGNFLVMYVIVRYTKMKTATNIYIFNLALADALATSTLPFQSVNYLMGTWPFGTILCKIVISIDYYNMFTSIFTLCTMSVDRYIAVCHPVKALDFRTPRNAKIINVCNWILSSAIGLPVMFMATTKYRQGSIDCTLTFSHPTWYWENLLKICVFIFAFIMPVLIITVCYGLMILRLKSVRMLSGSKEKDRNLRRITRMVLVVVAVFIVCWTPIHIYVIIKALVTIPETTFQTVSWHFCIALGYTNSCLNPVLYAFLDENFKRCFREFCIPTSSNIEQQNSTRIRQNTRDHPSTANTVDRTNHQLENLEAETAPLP
T5 sequence (P45983 whole entry): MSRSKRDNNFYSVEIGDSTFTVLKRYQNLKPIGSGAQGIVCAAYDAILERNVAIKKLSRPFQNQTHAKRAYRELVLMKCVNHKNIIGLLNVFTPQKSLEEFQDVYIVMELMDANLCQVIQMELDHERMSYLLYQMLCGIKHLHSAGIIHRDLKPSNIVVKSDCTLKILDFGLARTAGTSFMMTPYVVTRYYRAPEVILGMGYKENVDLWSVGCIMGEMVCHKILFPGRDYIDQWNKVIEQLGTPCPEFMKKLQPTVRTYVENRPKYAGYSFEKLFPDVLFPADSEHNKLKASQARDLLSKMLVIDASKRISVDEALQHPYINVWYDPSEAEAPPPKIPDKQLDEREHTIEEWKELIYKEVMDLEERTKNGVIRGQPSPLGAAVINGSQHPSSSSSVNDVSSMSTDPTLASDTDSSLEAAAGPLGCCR
Delta-type opioid receptor, sequence (P41143 whole entry): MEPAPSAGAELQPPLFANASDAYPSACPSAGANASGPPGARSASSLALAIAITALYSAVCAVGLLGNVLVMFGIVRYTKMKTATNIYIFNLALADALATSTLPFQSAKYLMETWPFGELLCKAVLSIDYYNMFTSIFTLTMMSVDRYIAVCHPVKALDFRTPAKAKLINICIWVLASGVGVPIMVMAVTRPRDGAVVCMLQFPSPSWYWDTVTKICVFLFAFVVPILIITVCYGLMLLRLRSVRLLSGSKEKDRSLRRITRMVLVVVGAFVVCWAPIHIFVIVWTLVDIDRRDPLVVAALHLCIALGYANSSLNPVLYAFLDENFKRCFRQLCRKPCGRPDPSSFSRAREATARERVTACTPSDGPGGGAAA

Cc1cc2nc(-c3ccccc3)cc(N3CCC(N(C)C)C3)n2n1 (stereo not given)
IC50 [1]: 20 µM
Kd [2]: 27 µM
Activity [3]: Active
EC50 ([4]; read-out: EC50): 3000 nM
Activity [5]: Active
Kd [6]: > 30 µM
IC50 [7]: 20 µM
IC50 [8]: 20 µM
Activity [9]: Active
Activity [10]: Active
Kd [11]: 19 µM

CN1CCC2(c3cccc(O)c3)Cc3nc4ccccc4cc3CC2C1 (racemic)
EC50 ([4]; read-out: pEC50 (converted)): 1820 nM
EC50 [12]: 88.7 µM
Ki [12]: 22 µM
Activity [13]: Active
Activity [14]: inactive
EC50 ([15]; read-out: EC50): 740 nM
EC50 ([15]; read-out: pEC50 (converted)): 646 nM
Activity [9]: Active
Activity [16]: 70%
Activity [17]: Active
Activity [18]: 70%
EC50 (Mu-type opioid receptor): 324 nM
Ki (Mu-type opioid receptor): 239 nM
Activity [19]: inactive
EC50 [20]: 13.1 nM
Ki [20]: 2.94 nM
Activity [21]: inactive

CC[C@H](C)[C@H](NC(=O)[C@H](CCCNC(=N)N)NC(=O)[C@H](CCCNC(=N)N)NC(=O)[C@H](CC(C)C)NC(=O)[C@H](Cc1ccccc1)NC(=O)CNC(=O)CNC(=O)[C@@H](N)Cc1ccc(O)cc1)C(=O)N[C@@H](CCCNC(=N)N)C(=O)N1CCC[C@H]1C(=O)N[C@@H](CCCCN)C(=O)N[C@@H](CC(C)C)C(=O)N[C@@H](CCCCN)C(=O)O [ANALOG OF DYNORPHIN A]
EC50 ([4]; read-out: pEC50 (converted)): 30200 nM
Activity (HTLA [22]): inactive
Activity (HTLA [23]): Active
Activity [13]: Active
Activity [14]: inactive
Activity (HTLA [24]): inactive
EC50 ([15]; read-out: EC50): 1100 nM
EC50 [25]: 6 pM
Activity [19]: inactive

C[C@@H]1C[C@H]2Cc3ncc(-c4ccc5c(n4)C[C@@H]4C[C@@H](C)C[C@]56NCCC[C@H]46)cc3[C@]3(C1)NCCC[C@H]23 [COMPLANADINE A]
EC50 ([4]; read-out: pEC50 (converted)): 692 nM
Activity [26]: Toxic
EC50 ([15]; read-out: EC50): 18000 nM
